# Assay results: PubChem BioAssay AID588831 (Broad Institute, 2011)
# Calls of active or inactive are those of the source.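 How the source made its calls: active means compounds lowering dye-labelled HDL uptake whose fitted half-maximal concentration is at most double the top tested dose; inconclusive means flat fit with moderate inhibition, or an unreliable curve fit; inactive means the rest.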
# Biological target: Scavenger receptor class B member 1 (Mus musculus) (UniProt Q61009)
# Assay: reversibility of SR-BI HDL uptake inhibition, dose response, mechanism study for SR-BI HDL uptake inhibitor project, ldlA[mSR-BI] CHO cells, fluorescence, dry powder (AID 588831)
# Details: DiI-HDL uptake after washout
# Outline: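 Assay system: ldlA[mSR-BI] CHO cells, LDL-receptor-deficient, overexpressing mouse SR-BI | Schedule: 2 h compound pretreatment at 37 °C, 3 h DiI-HDL uptake | Signal: DiI fluorescence, bottom read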
# Sequence of Scavenger receptor class B member 1 (Mus musculus) (Q61009 whole entry, looked up): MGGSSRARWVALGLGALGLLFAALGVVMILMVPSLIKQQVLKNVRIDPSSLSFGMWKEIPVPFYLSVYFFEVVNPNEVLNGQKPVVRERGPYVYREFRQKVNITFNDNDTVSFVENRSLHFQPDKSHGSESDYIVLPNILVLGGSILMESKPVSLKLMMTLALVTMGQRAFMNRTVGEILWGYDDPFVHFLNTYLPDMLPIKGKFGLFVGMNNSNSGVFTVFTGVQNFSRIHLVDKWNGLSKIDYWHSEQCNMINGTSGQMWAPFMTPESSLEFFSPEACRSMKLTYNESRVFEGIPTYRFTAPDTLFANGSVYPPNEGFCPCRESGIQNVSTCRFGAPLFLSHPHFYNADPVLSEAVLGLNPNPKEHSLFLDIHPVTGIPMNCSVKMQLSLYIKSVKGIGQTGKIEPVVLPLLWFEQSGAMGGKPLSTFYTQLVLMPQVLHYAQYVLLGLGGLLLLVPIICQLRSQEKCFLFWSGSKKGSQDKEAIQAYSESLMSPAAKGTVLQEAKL
AC50,"activity change, negative = inhibition (at 35 µM (top of the series))",SMILES
315 nM,–,COCC(=O)N1CCc2cc(-c3csc(NC(=O)c4cc(OC)cc(OC)c4)n3)ccc21
0.987 nM,–,CCCCCCC1CCC/C1=N\NC(N)=S (stereo not drawn)
–,inactive,C[C@H](C(=O)NC1CCCC1)N(C(=O)Cn1nnc(-c2ccc3c(c2)OCO3)n1)C1CCCCC1
